Fewer inactive variants are shown than the library holds. A value given as a limit tells only on which side of the number the result lay.

The results in this text go back to the RNAGym collection of RNA variant scans (doi:10.1126/science.aae0568).

B1: tRNA (parent)
chain: GUUCCGUUGGCGUAAUGGUAACGCGUCUCCCUCCUAAGGAGAAGACUGCGGGUUCGAGUCCCGUACGGAACG

Variants of B1 are the subject of this series. The experiment in a line: yeast fitness relative to wild type (ratio to wild type); higher = fitter; tRNA-Arg(CCU), competitive growth, 37 C, YPD. The method, boiled down: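 Variants of the tRNA-Arg(CCU) gene, chemically synthesised with a 3% per-site mutation rate at 69 sites, were placed at the native genomic locus in Saccharomyces cerevisiae. The pooled strains were competed in YPD at 37°C for 24 hours in six parallel replicates. Gene amplicons from the start population and from each end population were read by 100-nucleotide paired-end sequencing. Darwinian fitness relative to wild type came from changes in genotype frequencies; genotypes needed ≥ 100 starting reads, and estimates < 0.5 were set to 0.5.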
As for A14C C31U A40U A57G, the yeast fitness worked out at 0.53. The same measure for A14C C22G G25C A42G G44A C61G: not above 0.5; for A14G A15G G44A: not above 0.5; for A14C C49G A69C: not above 0.5.

A14C G50A G63C: the yeast fitness turned out to be 0.522. With A14C G58C G68C the figure was not above 0.5; with A14C G25A C29G A45U C62A A70C, not above 0.5. Take A14G A40U G44A A65U: the yeast fitness was not above 0.5.

A14G A42U C62A: the yeast fitness is not above 0.5.

Regarding A14C U19A A45C A65G, the yeast fitness was not above 0.5.

Take A14C C31U A40G: the yeast fitness was not above 0.5. The same measure for A14C C30U G50C C66U: not above 0.5. The same measure for A14G A43U A65U: 0.748; for A14C G56A: 0.762; for A14G A21C C34A U47C: not above 0.5. The same measure for A14C U26G C29A A42C: not above 0.5; for A14C G50A: 0.612; for A14C G50U: 0.708. Consider A14G A40G G41A A45U U47C, for which the yeast fitness is not above 0.5.

For A14C G17C U26A G41C G44U, the yeast fitness is not above 0.5. The same measure for A14C A45G G68C: not above 0.5; for A14G A15G A45U C62U: not above 0.5. With A14C C31U G58A C62U the figure was 0.609. The same measure for A14G A21C C33A A43U C62U: 0.558; for A14C C22G G25A C31U G58A: not above 0.5; for A14C C33G: 0.726. For A14C U19A C22U A45C, the yeast fitness is not above 0.5. With A14C G41A the figure was 0.553; with A14C U28G C55G G68C, not above 0.5. As for A14C C60A, the yeast fitness is 0.589. For the variant A14C G18C G41C, the yeast fitness is 0.662. As to A14G A40G A42U G67C, the yeast fitness was determined as 0.665.

Take A14C G39C: the yeast fitness is 0.575. With A14C C34A A37G C62U the figure was not above 0.5. With A14C G18A G48A the figure was not above 0.5.

For A14C C46U U53A, the yeast fitness was not above 0.5. With A14C U19A A21C C34U G39A the figure was 0.62; with A14G A40U G58C, 0.706; with A14G A36U C46A, 0.576. With A14C C61U A65C the figure was not above 0.5. In the case of A14C U28A G44A C55A, the yeast fitness was not above 0.5. In the case of A14G A15C G67U, the yeast fitness worked out at 0.62. The same measure for A14C C49A: 0.562; for A14C C49G: 0.542; for A14C C30G A37G A45G G50A U59C G67C: not above 0.5.

Regarding A14C U32G C34G A43U G58C G67U, the yeast fitness was not above 0.5.

For A14C U19G C31G C33U A42G U64C A65G, the yeast fitness is not above 0.5. The same measure for A14C G56A A69C: 0.578; for A14G A42G C55A: not above 0.5; for A14C U28A A42U: not above 0.5. With A14G A21G C22U, the yeast fitness was 0.555. With A14C C46U G50C C61A A70C the figure was not above 0.5; with A14C G18A G44A C66G, 0.56; with A14C U32G G56A, not above 0.5.

As to A14G A36G A45G A65U, the yeast fitness was not above 0.5.

Turning to A14G A21U G23A A37U, the yeast fitness was not above 0.5. Take A14C G25C U32A A43C G63A A69C: the yeast fitness was not above 0.5. Turning to A14G A37U A65C, the yeast fitness was determined as 0.543. With A14G A20G U47A G58C the figure was not above 0.5; with A14C C34U G39C A70U, not above 0.5; with A14C G41A A43C, not above 0.5. A14G A15C: the yeast fitness was determined as 0.733. With A14G A15G the figure was 0.917; with A14C C27G C33A A45U G67U, not above 0.5; with A14C C34U G39C G63A, not above 0.5. On to A14C A70U, for which the yeast fitness stood at 0.679. As for A14C A70C, the yeast fitness came out at 0.684.

On to A14C U26C A36G, for which the yeast fitness is not above 0.5. Take A14C C60A A70U: the yeast fitness is not above 0.5. The same measure for A14C G18A G50A G63C: not above 0.5; for A14C U16C A69U: not above 0.5. Consider A14G A20G, for which the yeast fitness turned out to be 0.883. Regarding A14G A20C, the yeast fitness is 0.813. With A14G A20U the figure was 0.942. With A14C U16C A37G A40U G51C A69C the figure was not above 0.5; with A14G A21U U59A, not above 0.5; with A14C A69U, 0.763. With A14C C34G the figure was 0.577; with A14C C34U, not above 0.5.

For A14G A15G G68C, the yeast fitness amounted to 0.537.

As for A14G A21C C30G C55G G67U, the yeast fitness came out at 0.534. Regarding A14C U54G, the yeast fitness was not above 0.5.

For the variant A14C U54C, the yeast fitness came out at 0.702. With A14C G48A G58A the figure was 1.04; with A14C G67U, 0.678; with A14C C46G, 0.953. As for A14C C66U, the yeast fitness stood at 0.657. A14C C66G: the yeast fitness was 0.558. With A14C C66A the figure was 0.722; with A14C C22G U26G, not above 0.5; with A14C C22G G63C, not above 0.5.

For A14C C61U, the yeast fitness stood at 0.626. With A14C C61A the figure was 0.604; with A14C U19C C66U, 0.722; with A14C C27G U28G, not above 0.5. The same measure for A14C C22A U59G C62G: not above 0.5. With A14C C27G, the yeast fitness was 0.574. Consider A14C G25A A36C G44A, for which the yeast fitness was 0.571. As for A14C G17C A21G U32A C34U, the yeast fitness is not above 0.5. The same measure for A14C C27A C31A G63A: not above 0.5. The same measure for A14G A45C C66U: 0.582. The same measure for A14C G25C C62U: not above 0.5; for A14C C22A G67C: not above 0.5; for A14C U26C C29U A43G: 0.59. Turning to A14C A45C G50A, the yeast fitness was not above 0.5.

A14C C22A C46A C66U: the yeast fitness is not above 0.5. With A14G A21G C22U C27U A45C G48C C61G the figure was not above 0.5; with A14C U59C C62A, not above 0.5; with A14C G25C A45G G48A, 0.534. In the case of A14C C27G C61U A70G, the yeast fitness came to 0.538. With A14C C29U C46A the figure was not above 0.5; with A14G A15G G56A, 0.567. Take A14C C27G C46G A57G A65G: the yeast fitness is not above 0.5. Take A14C U47A G52A: the yeast fitness is not above 0.5. The same measure for A14C C55A G58A: 0.55.

As to A14C U32G G39C, the yeast fitness is not above 0.5.

For the variant A14C C31G A37U G39C A42C, the yeast fitness is not above 0.5. With A14C A45U C62A the figure was not above 0.5; with A14G A20G C22G U59C A65U, not above 0.5; with A14G A42U C55U U59C G63A A65C, not above 0.5. The same measure for A14C C24G A45C U59C C61U: not above 0.5; for A14C G25C U47A: 0.608; for A14C C22U C24U A37G: not above 0.5. The same measure for A14C G25A C66U: 0.541; for A14C C27G C33A A45U G63C A69G: not above 0.5; for A14C C30A A36G C62U G63A: not above 0.5. As for A14C C27U A43U, the yeast fitness was not above 0.5.

A14C C27U A43C: the yeast fitness is not above 0.5. Take A14C C29U G52A C55G: the yeast fitness is not above 0.5. For A14G A40G G41A A45U, the yeast fitness stood at 0.686. With A14C C27G C46G A57C A70C the figure was not above 0.5; with A14C U32G, 0.752. With A14G A21C A36C A43U C60A the figure was 0.554; with A14G A42C A43U U59A C62G A65U, not above 0.5. In the case of A14C G52C C55G, the yeast fitness came out at 0.546. For A14C G25C C27G C34U U35A G38A U59A, the yeast fitness was not above 0.5. For the variant A14C U26A C29U C49U, the yeast fitness is not above 0.5. For the variant A14C A45U G48A, the yeast fitness was not above 0.5. In the case of A14C U16A C27G C55U, the yeast fitness was found to be 0.539. Turning to A14C G58C G67A, the yeast fitness is not above 0.5. Turning to A14C C34U A37G A69C, the yeast fitness was not above 0.5. Turning to A14C C24G G52C C55U C66U, the yeast fitness is not above 0.5. With A14C C30A A40U the figure was not above 0.5; with A14C C62A, 0.65. A14G A43C C66G A69U: the yeast fitness was not above 0.5.

For A14C U16A C24U U53C C60G, the yeast fitness was not above 0.5. The same measure for A14C U16A: 0.597; for A14C U16C: 0.724; for A14C U16G: 0.609. With A14C C24G U26A A36G A40U A43U the figure was not above 0.5; with A14G A15U U28A C33G G41C G56A, 0.589. With A14G A40C C60G the figure was 0.757; with A14C C34A G38C, not above 0.5; with A14C C22U C34U, 0.79. For the variant A14C U28A U54A C61G A69C, the yeast fitness is not above 0.5. For A14G A15U G25C, the yeast fitness was not above 0.5.

As for A14C A65G, the yeast fitness was 0.776. With A14G A36G the figure was 0.8; with A14G A15U C61U, not above 0.5. In the case of A14C G51A, the yeast fitness is 0.714. As to A14G A21G U53C A57C A69U, the yeast fitness was not above 0.5. A14C G58A C61A C62G: the yeast fitness is not above 0.5. On to A14G A21C C29A, for which the yeast fitness is 0.586. In the case of A14C C31U G50A C55G C62A, the yeast fitness was not above 0.5.

For the variant A14C C27A U28A A45G, the yeast fitness was not above 0.5.

Consider A14C C22U U64C A70G, for which the yeast fitness was not above 0.5. With A14C C24U A45U G51C, the yeast fitness is not above 0.5.
